MT1-MMP act inh = MT1-MMP (human) activation inhibition; P50281; HT1080 RFP-PRO-GFP cells, GFP/RFP ratio fluorescence, overnight; percent of plate control window, DMSO zero; GFP/RFP ratio change, % at 20 µM; 360,000 tested, 0.061% active;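 active = GFP/RFP ratio change of at least 30% with cell ATP level not reduced by more than half and red fluorescence within 50% of control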
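Assay system: RFP-PRO-GFP reporter HT1080 cells; read-out basis: GFP/RFP fluorescence ratio; benchmarks: DMSO wells and RFP-L50D-GFP cells; doses: 20 µM single dose, 1% DMSO; schedule: overnight cell settling, then overnight compound exposure, 37 °C, 5% CO2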
MPTP inh = inhibitors of mitochondrial permeability transition pore; isolated mouse mitochondria, Ca2+ swelling absorbance, 30 min; 360,000 tested, 1.4% active; AID 602449; inhibition, % at 10 µM;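 active = inhibition of 50% or more, scaled per plate between neutral and stimulator controls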;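 note: 0% = DMSO wells given calcium and 100% = 1 mM EGTA wells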
ATG4B inhibitor = inhibitors of human ATG4B cysteine protease. AID 504462. Q9Y4P1. ATG4B cleavage of LC3-PLA2, NBD-HPC fluorescence, 1 h. inhibition, % at 8.33 µM. 340,000 tested, 0.51% active; in the data active = inhibition above about 40%
Target sequence (Q9Y4P1 whole entry, looked up): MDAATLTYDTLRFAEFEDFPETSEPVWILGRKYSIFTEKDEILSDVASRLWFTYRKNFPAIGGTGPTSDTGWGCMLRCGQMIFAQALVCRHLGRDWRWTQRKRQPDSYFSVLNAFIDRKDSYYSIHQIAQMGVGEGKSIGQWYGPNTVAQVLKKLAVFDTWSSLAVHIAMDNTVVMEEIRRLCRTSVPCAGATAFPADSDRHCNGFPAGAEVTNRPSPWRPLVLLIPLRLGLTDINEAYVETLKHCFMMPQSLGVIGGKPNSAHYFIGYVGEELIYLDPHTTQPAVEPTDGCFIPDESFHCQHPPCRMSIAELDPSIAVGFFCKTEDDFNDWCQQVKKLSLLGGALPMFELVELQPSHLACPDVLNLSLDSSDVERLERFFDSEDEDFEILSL
SKN-1 inh = C. elegans SKN-1 inhibition | 360,000 tested, 0.49% active | inhibition, % at 21.8 µM | C. elegans VP596 Pgst-4::GFP/RFP ratio, acrylamide-induced, 24 h;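 active = interference check ratio from 0.5 to 1.5 plus GFP to RFP signal ratio inhibition reaching or exceeding a fixed threshold, cut at about 30% in these data, passing the limit was not always enough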
Rh123 counter = mitochondrial membrane potential, counter-screen. isolated mitochondria, Rhodamine 123 fluorescence. AID 624504. shares compounds with MPTP inh. inhibition, % at 10 µM. 5,000 tested, 78% active; in the data active = inhibition above about 22%;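 note: 0% = DMSO vehicle and 100% = positive control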
MPTP swell DR = dose response confirmation of mitochondrial permeability transition pore inhibitors | shares compounds with MPTP inh | isolated mitochondria swelling, absorbance | IC50, µM | 780 tested, 58% active; in the data active = IC50 below about 20 µM
MPTP counter DR = MPTP inhibitor counter-screen activity, dose response; isolated mitochondria counterscreen, fluorescence read-out; AID 651564; IC50, µM; shares compounds with MPTP inh; 780 tested, 49% active; in the data active = IC50 below about 80 µM
* marks the source's active call; other numbers are inactive results. This is a sample that favours compounds with a hit; in the whole collection about 2.3% have one here.

`COc1cccc(C#CC2=CC(=O)C[C@H](c3ccc(F)cc3)C2)c1` gave MT1-MMP act inh -0.7, MPTP inh 0.6 and SKN-1 inh -3.4.
Screening O=C(Nc1ccc(Cl)c(Cl)c1)Nc1ccon1 returned MT1-MMP act inh -8.1, MPTP inh 69.1*, ATG4B inhibitor 2.9, SKN-1 inh 45.9* and Rh123 counter 103.0*.
For CCN1CCN(C(=O)c2ccc3c(c2)c(C)c(C)n3Cc2ccccc2)CC1 the results were MT1-MMP act inh 0.5, MPTP inh 0.5, ATG4B inhibitor -1.2 and SKN-1 inh 14.2.
Screening Cc1cc(NCCCCO)n2c(nc3ccccc32)c1C#N returned MT1-MMP act inh 5.7, MPTP inh -0.7, ATG4B inhibitor -4.7 and SKN-1 inh 14.6.
Screening O=C(CNCc1ccccc1Cl)NCc1ccco1 returned MT1-MMP act inh -5.6, MPTP inh 0.5, ATG4B inhibitor -5.9 and SKN-1 inh 17.2.
Cc1ccc(/C(N)=N/OC(=O)CSc2ccccc2)cc1 was read as MT1-MMP act inh -1.9, MPTP inh -0.2, ATG4B inhibitor -4.7 and SKN-1 inh 3.8.
`N#CC(/C(=N/S(=O)(=O)c1cccs1)c1ccccc1)c1nc2ccccc2[nH]1` (stereo unspecified) gave MT1-MMP act inh 4.1, MPTP inh 66.0*, ATG4B inhibitor -0.1, SKN-1 inh -2.1 and Rh123 counter 71.9*.
Screening Cc1ccc(-c2noc(CCC(=O)NCCCN3CCN(c4ccc(F)cc4)CC3)n2)cc1 returned MT1-MMP act inh 3.7, MPTP inh 93.0*, ATG4B inhibitor -9.6, SKN-1 inh 8.6, Rh123 counter 7.9, MPTP swell DR 6.97* and MPTP counter DR 28.4*.
Screening Cc1ccccc1NC(=O)Nc1nnc([C@@H]2C[C@H](O)[C@@H](CO)O2)s1 returned MT1-MMP act inh 1.7, MPTP inh 0.0 and SKN-1 inh -3.5.
COC(=O)c1cn(NC(=O)C2CCCO2)c(=O)c2ccccc12 (stereo unspecified) was read as MT1-MMP act inh -3.3, MPTP inh 0.7, ATG4B inhibitor -15.8 and SKN-1 inh 11.5.
Screening O=C(Nc1ccc(Cl)cc1)Nc1ccccc1NS(=O)(=O)c1cccs1 returned MT1-MMP act inh -0.6, MPTP inh 82.5*, ATG4B inhibitor 3.3, SKN-1 inh 14.5 and Rh123 counter 83.4*.
Screening c1ccc(OCCCCn2cnc3ccccc32)cc1 returned MT1-MMP act inh -6.5, MPTP inh 0.1, ATG4B inhibitor -6.1 and SKN-1 inh -7.6.
Screening Fc1ccccc1-c1cc2ncccc2cn1 returned MT1-MMP act inh -2.2, MPTP inh -2.2, ATG4B inhibitor 1.8 and SKN-1 inh 15.9.
For O=C(COC(=O)c1nc(Cl)ccc1Cl)c1ccc(Cl)s1 the results were MT1-MMP act inh -1.3, MPTP inh 1.3, ATG4B inhibitor -0.4 and SKN-1 inh -0.6.
COc1ccc(C(=O)N2CCN(c3ccc([N+](=O)[O-])c(NCCc4ccc(OC)c(OC)c4)c3)CC2)cc1 was read as MT1-MMP act inh -0.9, MPTP inh 85.0*, ATG4B inhibitor -5.4, SKN-1 inh -2.9, Rh123 counter 15.5, MPTP swell DR 6.01* and MPTP counter DR <2.5*.
`CC(C)CNC(=S)Nc1ccc(Oc2ccccc2)cc1` gave MT1-MMP act inh -0.5, MPTP inh 91.9*, ATG4B inhibitor -2.8, SKN-1 inh 4.3 and Rh123 counter 98.1*.
`Cc1onc(C(=O)Nc2cccc(C(F)(F)F)c2)c1[N+](=O)[O-]` gave MT1-MMP act inh -2.2, MPTP inh -0.8, ATG4B inhibitor 2.6 and SKN-1 inh 0.6.
CCOC(=O)c1cccc(OCC(O)CNCCOc2ccccc2F)c1 (stereo unspecified) was read as MT1-MMP act inh 1.8, MPTP inh 74.0*, ATG4B inhibitor 3.6, SKN-1 inh -19.5, Rh123 counter -12.4, MPTP swell DR 8.88* and MPTP counter DR >80.
For Cc1ccc(OCCCCn2cnc3ccccc32)cc1 the results were MT1-MMP act inh 1.8, MPTP inh 0.7, ATG4B inhibitor -2.4 and SKN-1 inh 3.8.
